Source: ChEMBL document CHEMBL4270643, “Structure-based drug design: Synthesis and biological evaluation of quinazolin-4-amine derivatives as selective Aurora A kinase inhibitors” (Eur J Med Chem, 2018)

Key:
Aurora kinase A = target: T1, Aurora kinase A (Homo sapiens, UniProt O14965); assay: Inhibition of Aurora A (unknown origin) using FAM-labelled peptide as substrate pretreated for 10 mins followed by substrate addition and measured after 60 mins by fluorescence assay
T1 sequence (O14965 whole entry): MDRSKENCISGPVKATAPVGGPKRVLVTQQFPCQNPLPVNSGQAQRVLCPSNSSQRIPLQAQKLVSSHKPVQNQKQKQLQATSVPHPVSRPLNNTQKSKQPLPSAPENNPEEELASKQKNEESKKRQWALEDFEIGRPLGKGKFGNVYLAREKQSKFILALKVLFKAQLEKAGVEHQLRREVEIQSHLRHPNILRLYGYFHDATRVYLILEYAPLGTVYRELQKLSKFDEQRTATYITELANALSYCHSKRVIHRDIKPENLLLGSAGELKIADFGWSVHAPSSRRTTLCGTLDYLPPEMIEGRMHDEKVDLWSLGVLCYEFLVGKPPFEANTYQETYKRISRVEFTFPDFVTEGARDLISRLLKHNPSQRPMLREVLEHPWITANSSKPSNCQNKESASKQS
Procedure, shortened: (§1)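 Kinase IC50 values are the mean of at least two independent experiments; selectivity is the Aurora A/B ratio of these IC50s.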

Aurora kinase B = Aurora kinase B (Homo sapiens, UniProt Q96GD4); assay: Inhibition of Aurora B (unknown origin) using FAM-labelled peptide as substrate pretreated for 10 mins followed by substrate addition and measured after 60 mins by fluorescence assay; procedure, shortened: as §1
Homo sapiens = species: Homo sapiens; assay: Selectivity ratio of IC50 for Aurora B (unknown origin) to IC50 for Aurora A (unknown origin)
K562 = assay: Antiproliferative activity against human K562 cells after 48 hrs by CCK8 assay; assay type: functional, cell-based
MCF7 = assay: Antiproliferative activity against human MCF7 cells after 48 hrs by CCK8 assay; assay type: functional, cell-based
HeLa = assay: Antiproliferative activity against human HeLa cells after 48 hrs by CCK8 assay; assay type: functional, cell-based
DU-145 = assay: Antiproliferative activity against human DU145 cells after 48 hrs by CCK8 assay; assay type: functional, cell-based; settings: DU-145, 48 h
MDA-MB-231 = assay: Antiproliferative activity against human MDA-MB-231 cells after 48 hrs by CCK8 assay; assay type: functional, cell-based; settings: MDA-MB-231, 48 h
SK-BR-3 = assay: Antiproliferative activity against human SKBR3 cells after 48 hrs by CCK8 assay; assay type: functional, cell-based
MOLT-4 = assay: Antiproliferative activity against human MOLT4 cells after 48 hrs by CCK8 assay; assay type: functional, cell-based
[1] = Homo sapiens, K562, 48 h, read-out: IC50
[2] = Homo sapiens, MCF7, 48 h, read-out: IC50
[3] = Homo sapiens, HeLa, 48 h, read-out: IC50
[4] = Homo sapiens, SK-BR-3, 48 h, read-out: IC50
[5] = Homo sapiens, MOLT-4, 48 h, read-out: IC50

Chain of Aurora kinase B (Q96GD4 whole entry): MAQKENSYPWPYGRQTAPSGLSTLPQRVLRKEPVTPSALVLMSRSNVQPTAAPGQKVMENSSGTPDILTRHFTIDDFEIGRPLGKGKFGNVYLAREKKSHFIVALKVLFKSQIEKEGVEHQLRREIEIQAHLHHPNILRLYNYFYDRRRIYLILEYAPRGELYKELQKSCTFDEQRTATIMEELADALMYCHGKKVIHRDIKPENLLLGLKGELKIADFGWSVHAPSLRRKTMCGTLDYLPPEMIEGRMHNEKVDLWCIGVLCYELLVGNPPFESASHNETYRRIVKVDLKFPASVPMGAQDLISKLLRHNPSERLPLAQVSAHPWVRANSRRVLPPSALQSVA

Row | SMILES | IC50 (Aurora kinase A) [µM] | IC50 (Aurora kinase B) [µM] | Ratio IC50 (Homo sapiens) | IC50 (K562; [1]) [µM] | IC50 (MCF7; [2]) [µM] | IC50 (HeLa; [3]) [µM] | IC50 (DU-145) [µM] | IC50 (MDA-MB-231) [µM] | IC50 (SK-BR-3; [4]) [µM] | IC50 (MOLT-4; [5]) [µM] | IC50 (K562; k562) | IC50 (MOLT-4; molt-4) | IC50 (SK-BR-3; sk-br-3) | IC50 (MCF7; mcf7) | IC50 (HeLa; hela)
1 | Cc1cc(Nc2nc(-c3ccccc3)nc3ccccc23)[nH]n1 | 0.028 | 0.858 |  |  |  |  |  |  |  |  |  |  |  |  | 
2 | Cc1cc(Nc2nc(C(C)C)nc3ccccc23)n[nH]1 | 0.103 | 1.15 | 11 | 3.92 | 10.7 | 2.81 | 7.43 | 4.8 | 11.9 |  |  |  |  |  | 
3 | COc1cccc2c(Nc3cc(C)[nH]n3)nc(Cc3ccccc3)nc12 | 0.041 | 0.893 | 22 | 1.44 | 6.28 | 1.45 | > 10 | 2.62 | 2.72 | 4.81 |  |  |  |  | 
4 | Cc1cc(Nc2nc(-c3ccccc3)nc3cc(N4CCN(C)CC4)ccc23)n[nH]1 | 0.01 | 0.27 | 30 | 0.191 | 0.654 | 0.179 | 0.409 | 0.142 | 2.49 | 0.149 |  |  |  |  | 
5 | CN1CCN(c2ccc3c(Nc4cc[nH]n4)nc(-c4ccccc4)nc3c2)CC1 | 5.95 | 14.4 | 2.4 | 6.75 | 7.88 | 7.85 | 5.27 | 3.98 | 6.12 |  |  |  |  |  | 
6 | Cc1cc(Nc2nc(-c3ccccc3)nc3cc(Cl)ccc23)n[nH]1 | 0.132 |  |  |  | > 30 | > 30 | > 30 | > 30 |  |  | Not Active | Not Active | Not Active |  | 
7 | Cc1cc(Nc2nc(-c3ccc4ccccc4c3)nc3ccccc23)n[nH]1 | 0.128 | 5.07 | 40 | 15 | > 30 | 3.75 | 10.4 | 11 | 7.15 | 10.4 |  |  |  |  | 
8 | Cc1cc(Nc2nc(-c3ccccc3)nc3cc(F)ccc23)n[nH]1 | 0.072 | 6.28 | 88 | > 30 | > 30 | 9.7 | > 30 | 11.2 | 10.7 |  |  | Not Active |  |  | 
9 | Cc1ccc(C(=O)c2nc(Nc3cc(C)[nH]n3)c3ccc(Cl)cc3n2)cc1 | 1.3 | > 100 | > 77 |  |  |  | 16 | > 30 |  |  | Not Active |  | Not Active | Not Active | Not Active
10 | Cc1cc(Nc2nc(Cc3ccccc3)nc3ccccc23)n[nH]1 | 0.069 | 1.27 | 18 | 2.29 | 13.3 | 1.52 | 4.44 | 3.12 | 9.1 | 5.79 |  |  |  |  | 
11 | COc1cccc2c(Nc3cc(C)[nH]n3)nc(-c3ccccc3)nc12 | 0.025 | 0.547 | 21 | 2.3 | 4.17 | 0.817 | 6.36 | 1.9 | 1.85 | 2.86 |  |  |  |  | 
12 | Cc1cc(Nc2nc(-c3ccccc3)nc3c([N+](=O)[O-])cccc23)n[nH]1 | 0.174 | 4.59 | 26 | 6.43 | 4.53 | 2.46 | 6.62 | 3.47 | 4.59 | 6.48 |  |  |  |  | 
13 | COc1cccc(OC)c1C(=O)c1nc(Nc2cc(C)[nH]n2)c2ccc(N3CCC(C(=O)OC(C)(C)C)CC3)cc2n1 | 0.217 | > 60 | > 276 | 0.373 | 1.51 | 0.526 | 3.61 | 1.38 | 2.75 |  |  |  |  |  | 
14 | Cc1cc(Nc2nc(-c3ccccc3)nc3cc(N4CCC(C(=O)O)CC4)ccc23)n[nH]1 | 0.006 | 0.127 | 20 | 5.52 | 6.04 | 1.86 | 21.5 | 10.5 | 16.3 | 2.2 |  |  |  |  | 
15 | COc1ccc(C(=O)c2nc(Nc3cc(C)[nH]n3)c3ccc(Cl)cc3n2)cc1 | 0.744 | > 100 | > 134 |  |  | > 30 | 12.5 | 12.3 |  |  | Not Active |  | Not Active | Not Active | 
16 | Cc1cc(Nc2nc(-c3ccccc3)nc3cc([N+](=O)[O-])ccc23)n[nH]1 | 0.325 | > 100 | > 308 | 12 | > 30 | 10.1 | 7.36 | 9.83 | 8.86 |  |  |  |  |  | 
17 | COc1ccc2c(Nc3cc(C)[nH]n3)nc(-c3ccccc3)nc2c1 | 0.034 | 0.773 | 22 | 2.12 | 3.6 | 1.31 | 4.73 | 1.32 | 2.03 | 1.2 |  |  |  |  | 
18 | Cc1cc(Nc2nc(-c3ccccc3)nc3ccccc23)n[nH]1 |  |  | 30 | 2.99 | 6.16 | 0.883 | 7.99 | 2.88 | 2.54 | 5.15 |  |  |  |  | 
19 | Cc1cc(Nc2nc(C(=O)c3ccccc3)nc3ccccc23)n[nH]1 | 0.188 | 11.5 | 61 | > 30 | > 30 | 5.22 | > 30 | 17 | 14.7 | 8.82 |  |  |  |  | 
